Data reported in ChEMBL document CHEMBL1122704, “Syntheses and anthelmintic activity of alkyl 5(6)-(substituted-carbamoyl)- and 5(6)-(disubstituted-carbamoyl)benzimidazole-2-carbamates and related compounds” (1984).
Active and inactive are the calls of the source. No cut-off for these calls is given here.

Key:
[1] = test system: Ancylostoma ceylanicum; experiment: Compound was evaluated for the biological activity against Ancylostoma ceylanicum in hamsters at the 250 mg/kg; assay type: functional
Method in brief: (§1)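 Hamsters of either sex (40–60 g) infected orally with 60 third-stage larvae. Test compound given orally as a single dose on day 20 ± 1 postinfection, starting at 250 mg/kg × 1. Lower doses were used for active compounds to establish dose–response. Method of Ray et al. as modified locally.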

[2] = test system: Rattus norvegicus; experiment: Compound was evaluated for the biological activity against Hymenolepsis nana (rats)at the 250 mg/kg; insignificant activity; assay type: functional, organism-based; set-up: dose 250 mg/kg
Method in brief: (§2)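 Male rats (25–35 g) infected orally with 200 viable eggs. Infection confirmed by ovoscopic examination on days 17–20 postinoculation. Positive rats dosed orally on day 20 ± 1, initially 250 mg/kg × 1, then lower doses for dose–response. Method of Steward.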

[3] = test system: Cricetinae gen. sp.; experiment: Compound was evaluated for the biological activity against Ancylostoma ceylanicum in hamsters at the 100-6.25 mg/kg; assay type: functional, Cricetulus griseus; method in brief: as §1
[4] = test system: Cricetinae gen. sp.; experiment: Compound was evaluated for the biological activity against Ancylostoma ceylanicum in hamsters at the 3.12 mg/kg; assay type: functional, Cricetulus griseus; method in brief: as §1
[5] = test system: Rattus norvegicus; experiment: Compound was evaluated for the biological activity against Hymenolepsis nana (rats) at the 100 mg/kg; assay type: functional; method in brief: as §2
[6] = test system: Rattus norvegicus; experiment: Compound was evaluated for the biological activity against Hymenolepsis nana (rats) at the 50 mg/kg; assay type: functional; method in brief: as §2
[7] = test system: Rattus norvegicus; experiment: Compound was evaluated for the biological activity against Nippostrongylus brasiliensis in rats at the 100-50 mg/kg; assay type: functional
Method in brief: (§3)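 Male rats (25–40 g) inoculated subcutaneously with 500 larvae taken from 6–8-day-old fecal culture. Compounds given orally on day 9 postinfection at 250 mg/kg × 3, with lower doses as follow-up for active compounds. Steward technique as modified by Katiyar and Sen.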

[8] = test system: Rattus norvegicus; experiment: Compound was evaluated for the biological activity against Nippostrongylus brasiliensis in rats at the 25 mg/kg; assay type: functional; method in brief: as §3
[9] = test system: Rattus norvegicus; experiment: Compound was evaluated for the biological activity against Nippostrongylus brasiliensis in rats at the 250 mg/kg; assay type: functional; method in brief: as §3
[10] = test system: Rattus norvegicus; experiment: Compound was evaluated for the biological activity against Hymenolepsis nana (rats) at the 250 mg/kg; assay type: functional; method in brief: as §2
[11] = test system: Rattus norvegicus; experiment: Compound was evaluated for the biological activity against Hymenolepsis nana (rats) at the 250 mg/kg; insignificant activity; assay type: functional, organism-based; set-up: dose 250 mg/kg; method in brief: as §2
[12] = test system: Rattus norvegicus; experiment: Compound was evaluated for the biological activity against Hymenolepsis nana (rats) aat the 250 mg/kg; assay type: functional; method in brief: as §2
[13] = test system: Nippostrongylus brasiliensis; experiment: (§4) Anti-nematode activity against Nippostrongylus brasiliensis in rats at 250 mg/kg; Insignificant activity.; assay type: functional
[14] = test system: Cricetinae gen. sp.; experiment: Compound was evaluated for the biological activity against Ancylostoma ceylanicum in hamsters at the 250 mg/kg; insignificant activity; assay type: functional, organism-based; set-up: dose 250 mg/kg; conditions: Cricetulus griseus; method in brief: as §1
[15] = test system: Cricetinae gen. sp.; experiment: Compound was evaluated for the biological activity against Ancylostoma ceylanicum in hamsters at the 100 mg/kg; insignificant activity; assay type: functional, organism-based; set-up: dose 100 mg/kg; conditions: Cricetulus griseus; method in brief: as §1
[16] = test system: Cricetinae gen. sp.; experiment: Compound was evaluated for the biological activity against Ancylostoma ceylanicum in hamsters at the 50 mg/kg; assay type: functional, Cricetulus griseus; method in brief: as §1
[17] = test system: Felis catus; experiment: Efficiency against Ancylostoma tubaeformis (hookworm) in cat at the 10 x 3 mg/kg; inactive; assay type: functional, organism-based; set-up: dose 3 mg/kg; conditions: at 3 mg/kg
[18] = test system: Felis catus; experiment: Efficiency against Ancylostoma tubaeformis (hookworm) in cat at the 25 x 3 mg/kg; assay type: functional
[19] = test system: Canis familiaris; experiment: Efficiency against Ancylostoma ceylanicum (hookworm) in dog at the 10 x 3 mg/kg; assay type: functional, Canis lupus familiaris
[20] = test system: Canis familiaris; experiment: Efficiency against Ancylostoma ceylanicum (hookworm) in dog at the 25 x 3 mg/kg; assay type: functional, Canis lupus familiaris
[21] = test system: Mus musculus; experiment: Efficiency against Syphacia obvelata (pinworm) in mouse at the 12.5 x 3 mg/kg; assay type: functional
Method in brief: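 Adult mice of both sexes (20–30 g) with pinworm infection, assessed by Standon's method. Oral dosing started at 25 mg/kg × 3, followed by lower doses for active compounds. Mebendazole at 50 mg/kg × 3 served as positive control.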

[22] = test system: Rattus norvegicus; experiment: Compound was evaluated for the biological activity against Hymenolepsis nana (rats) at the 100-50 mg/kg; assay type: functional; method in brief: as §2
[23] = test system: Rattus norvegicus; experiment: Compound was evaluated for the biological activity against Hymenolepsis nana (rats) at the 25 mg/kg; assay type: functional; method in brief: as §2
[24] = test system: Rattus norvegicus; experiment: Efficiency against L carinii (filarid worm) in cotton (against adults) rat at the 30 x 5 mg/kg (ip); assay type: functional
[25] = test system: Rattus norvegicus; experiment: Efficiency against L carinii (filarid worm) in cotton (against both microfilariae and adults) rat at the 10 x 5 mg/kg (ip); inactive; assay type: functional, organism-based; set-up: dose 5 mg/kg; conditions: at 5 mg/kg
[26] = test system: Rattus norvegicus; experiment: Efficiency against L carinii (filarid worm) in cotton (against both microfilariae and adults) rat at the 50 x 5 mg/kg (po); inactive; assay type: functional, organism-based; set-up: dose 5 mg/kg; conditions: at 5 mg/kg
[27] = test system: Rattus norvegicus; experiment: Efficiency against L carinii (filarid worm) in cotton (against microfilariae and inactive against adults) rat at 100 x 5 mg/kg (po); assay type: functional
[28] = test system: Rattus norvegicus; experiment: Efficiency against L carinii (filarid worm) in cotton (on adults) rat at the 30 x 5 mg/kg (ip); assay type: functional
[29] = test system: Rattus norvegicus; experiment: Efficiency against L carinii (filarid worm) in cotton (on microfilariae) rat at the 30 x 5 mg/kg (ip); assay type: functional
[30] = test system: Canis familiaris (dog); experiment: Efficiency against Toxocara species. (Ascaris) in dog at the 25 x 3 mg/kg
[31] = test system: Canis familiaris (dog); experiment: Efficiency against Taenia species. (tapeworm) in dog at the 25 x 3 mg/kg; inactive; conditions: at 3 mg/kg
[32] = test system: Cricetinae gen. sp.; experiment: Compound was evaluated for the biological activity against Ancylostoma ceylanicum in hamsters at the 100 mg/kg; assay type: functional, Cricetulus griseus; method in brief: as §1
[33] = as §4; assay type: functional
[34] = test system: Cricetinae gen. sp.; experiment: Compound was evaluated for the biological activity against Ancylostoma ceylanicum (hamsters and dogs) at the 50 mg/kg; assay type: functional, Cricetulus griseus
[35] = test system: Rattus norvegicus; experiment: Compound was evaluated for the biological activity against Nippostrongylus brasiliensis (rats) at the 100 mg/kg; assay type: functional; method in brief: as §3
[36] = test system: Rattus norvegicus; experiment: Compound was evaluated for the biological activity against Hymenolepsis nana (rats) at the 200 mg/kg; assay type: functional; method in brief: as §2
[37] = test system: Cricetinae gen. sp.; experiment: Compound was evaluated for the biological activity against Ancylostoma ceylanicum in hamsters at the 100-25 mg/kg; assay type: functional, Cricetulus griseus; method in brief: as §1
[38] = test system: Cricetinae gen. sp.; experiment: Compound was evaluated for the biological activity against Ancylostoma ceylanicum in hamsters at the 10 mg/kg; assay type: functional, Cricetulus griseus; method in brief: as §1

SMILES	Activity [1] [%]	Activity [10] [%]	Activity [11]	Activity [13]	other results
COC(=O)Nc1nc2cc(C(=O)N3CCCCC3)ccc2[nH]1	100	–	–	–	Activity [2]: inactive
COC(=O)Nc1nc2cc(C(=O)N3CCOCC3)ccc2[nH]1	100	100	–	–	Activity [3]: 100%; Activity [4]: 83%; Activity [5]: 100%; Activity [6]: 100%; Activity [7]: 100%; Activity [8]: 50%; Activity [9]: 100%
COC(=O)Nc1nc2cc(C(=O)NC3CCCCC3)ccc2[nH]1	100	–	inactive	–	Activity [9]: 63.2%
COC(=O)Nc1nc2cc(C(=O)N3CCN(c4ccccc4)CC3)ccc2[nH]1	100	–	–	–	Activity [3]: 100%; Activity [4]: 77%; Activity [12]: 100%; Activity [5]: 100%; Activity [6]: 100%; Activity [7]: 100%; Activity [8]: 86.6%; Activity [9]: 100%
CCOC(=O)Nc1nc2cc(C(=O)NCCc3ccc(OC)c(OC)c3)ccc2[nH]1	–	–	inactive	–	–
COC(=O)Nc1nc2cc(C(=O)Nc3ccc(S(=O)(=O)c4ccc(NC(=O)c5ccc6[nH]c(NC(=O)OC)nc6c5)cc4)cc3)ccc2[nH]1	48.2	–	inactive	inactive	–
COC(=O)Nc1nc2cc(C(=O)Nc3ccccn3)ccc2[nH]1	95	–	inactive	inactive	–
COC(=O)Nc1nc2cc(C(=O)Nc3nccs3)ccc2[nH]1	–	–	inactive	inactive	Activity [14]: inactive
COC(=O)Nc1nc2cc(C(=O)NCCc3ccc(NC(=O)c4ccc5[nH]c(NC(=O)OC)nc5c4)cc3)ccc2[nH]1	50	–	inactive	inactive	–
COC(=O)Nc1nc2cc(C(=O)NCCNC(=O)c3ccc4[nH]c(NC(=O)OC)nc4c3)ccc2[nH]1	50	–	inactive	inactive	–
COC(=O)Nc1nc2cc(C(=O)NC3=NCCS3)ccc2[nH]1	100	100	–	inactive	Activity [15]: inactive; Activity [16]: 55.5%
COC(=O)Nc1nc2cc(C(=O)N3CCN(c4ccccn4)CC3)ccc2[nH]1	100	100	–	–	Efficiency [17]: inactive; Efficiency [18]: 100%; Efficiency [19]: 100%; Efficiency [20]: 100%; Activity [3]: 100%; Activity [4]: 88%; Efficiency [21]: 100%; Activity [22]: 100%; Activity [23]: 100%; Activity [7]: 100%; Activity [8]: 60%; Activity [9]: 100%; Efficiency [24]: 100%; Efficiency [25]: inactive; Efficiency [26]: inactive; Efficiency [27]: 94.8%; Efficiency [28]: 100%; Efficiency [29]: 97%; Efficiency [30]: 100%; Efficiency [31]: inactive
CCOC(=O)Nc1nc2cc(C(=O)Nc3ccccc3)ccc2[nH]1	50	–	inactive	inactive	–
COC(=O)Nc1nc2cc(C(=O)Nc3ccc(F)cc3)ccc2[nH]1	100	100	–	inactive	–
CCCN(CCC)C(=O)c1ccc2[nH]c(NC(=O)OC)nc2c1	100	100	–	inactive	Activity [32]: 75%; Activity [5]: 100%
COC(=O)Nc1nc2cc(C(=O)Nc3ccc(Sc4ccc(NC(=O)c5ccc6[nH]c(NC(=O)OC)nc6c5)cc4)cc3)ccc2[nH]1	48.2	–	inactive	inactive	–
COC(=O)Nc1nc2cc(C(=O)Nc3nc4ccc(OC)cc4s3)ccc2[nH]1	–	–	inactive	–	Activity [14]: inactive; Activity [33]: 86.6%
CNC(=O)c1ccc2[nH]c(NC(=O)OC)nc2c1	95	100	–	inactive	–
COC(=O)Nc1nc2cc(C(=O)N(C(C)C)C(C)C)ccc2[nH]1	100	100	–	–	Activity [34]: 88.8%; Activity [32]: 100%; Activity [6]: 100%; Activity [35]: 100%; Activity [9]: 100%
COC(=O)Nc1nc2cc(NC(=O)c3ccc(C(=O)Nc4ccc5[nH]c(NC(=O)OC)nc5c4)cc3)ccc2[nH]1	100	–	inactive	inactive	Activity [16]: 66.6%
CCCCNC(=O)c1ccc2[nH]c(NC(=O)OC)nc2c1	100	100	–	inactive	–
CCN(CC)C(=O)c1ccc2[nH]c(NC(=O)OC)nc2c1	100	100	–	–	Activity [9]: 100%
COC(=O)Nc1nc2cc(C(=O)Nc3ncc(C)s3)ccc2[nH]1	100	100	–	inactive	Activity [5]: 100%
COC(=O)Nc1nc2cc(C(=O)Nc3ccccc3)ccc2[nH]1	87	–	–	inactive	–
CCCCCCCCNC(=O)c1ccc2[nH]c(NC(=O)OC)nc2c1	100	–	–	inactive	Activity [36]: 100%
COC(=O)Nc1nc2cc(C(=O)Nc3cccc(C)n3)ccc2[nH]1	100	100	–	inactive	Activity [32]: 100%; Activity [16]: 92.5%
COC(=O)Nc1nc2cc(C(=O)NCc3ccco3)ccc2[nH]1	100	100	–	inactive	Activity [37]: 100%; Activity [5]: 100%; Activity [23]: 100%; Activity [6]: 100%; Activity [38]: 57%
COC(=O)Nc1nc2cc(C(=O)Nc3ccncc3)ccc2[nH]1	75	–	inactive	inactive	–
